Data set [1] in a line: Half life in Sprague-Dawley rat at 10 mg/kg, po measured after 48 hrs by LC-MS/MS analysis. Type of data set: ADME, organism-based. Conditions: in vivo.
Data set [2] is described as follows: Metabolic stability in ICR mouse liver microsomes assessed as parent compound remaining at 0.1 uM incubated for 60 mins in presence of NADPH by LC-MS/MS analysis. Type of data set: ADME, Microsome. As to conditions: read-out: Stability. In outline:
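ICR mouse liver microsomes (1 mg/mL) in 100 mM Tris pH 7.4 with 10 mM MgCl2, preincubated 5 min at 37 °C. Incubated 0–60 min at 37 °C with compound at 0.1 µM final. Quench with ice-cold methanol with 0.5% formic acid, centrifuge, LC-MS/MS. No-microsome controls run; all in duplicate.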

Data set [3] is described as follows: Metabolic stability in Sprague-Dawley rat plasma assessed as parent compound remaining at 1 uM incubated for 120 mins by LC-MS/MS analysis. Type of data set: ADME, cell-free. Conditions: read-out: Stability. In outline: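 SD rat plasma incubated with compound for 120 min. Supernatant analysed by LC-MS/MS; remaining % = (C120/C0) × 100. Values come from two independent experiments.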

Another data set has as its target Dipeptidyl peptidase 9 (Homo sapiens, UniProt Q86TI2). The data set can be described thus: Inhibition of human recombinant DPP9 using Gly-Pro-AMC as substrate preincubated for 15 mins followed by substrate addition and measured for 20 mins by fluorescence based microplate reader assay.
A short description of data set [4]: Cytotoxicity against human L02 cells assessed as cell viability up to 100 uM measured after 48 hrs by MTT assay relative to control. As to conditions: read-out: Activity. Format: cell-based. In outline: (§1)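 Log-phase hepatic LO2 cells seeded at 1 × 10^4 cells/well and exposed to compound or vehicle for 48 h. MTT (5 mg/mL in PBS) added for 4 h at 37 °C, 5% CO2; formazan dissolved in DMSO, absorbance read at 490 nm. Viability given as % of vehicle control; mean ± SD, n = 5.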
(In general: Formazan colour is commonly taken as a measure of viable cells.)

A further data set deals with Dipeptidyl peptidase 8 (Homo sapiens, UniProt Q6V1X1). The data set can be described thus: Inhibition of human recombinant DPP8 using Gly-Pro-AMC as substrate preincubated for 15 mins followed by substrate addition and measured for 20 mins by fluorescence based microplate reader assay.
The nature of data set [5]: Tmax in Sprague-Dawley rat at 10 mg/kg, po measured after 48 hrs by LC-MS/MS analysis. Format: ADME, organism-based. Conditions: in vivo.
Data set [6] can be described thus: Cmax in Sprague-Dawley rat at 10 mg/kg, po measured after 48 hrs by LC-MS/MS analysis. Conditions: in vivo. The arrangement: route oral, dose 10 mg/kg, time 48 hrs. Type of data set: ADME, organism-based.
Data set [7] can be described thus: AUC (0 to infinity) in Sprague-Dawley rat at 10 mg/kg, po measured after 48 hrs by LC-MS/MS analysis. Type of data set: ADME, organism-based. More on the design: route oral, dose 10 mg/kg, time 48 hrs. As to conditions: in vivo.
A short description of data set [8]: Clearance in Sprague-Dawley rat at 10 mg/kg, po measured after 48 hrs by LC-MS/MS analysis. Format: ADME, organism-based. As to conditions: in vivo.
The target in data set [9] is Dipeptidyl peptidase 4 (Rattus norvegicus) (UniProt P14740). As to the kind of experiment: In vivo inhibition of DPP4 in Sprague-Dawley rat plasma at 10 mg/kg, po via gavage using Gly-Pro-AMC as substrate measured after 30 mins relative to control. Format: functional, organism-based. In outline: (§2)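 Male SD rats (n = 3/group), fasted overnight, gavaged with 10 mg/kg in distilled water or vehicle. Heparinized orbital blood taken at 0–48 h; plasma stored −20 °C. Plasma mixed with 125 µM Gly-Pro-AMC in 100 mM HEPES pH 7.5, 0.1 mg/mL BSA; AMC release followed 10 min at 37 °C (ex 360/em 460 nm). Rate expressed as % of vehicle-sample rate.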

Data set [10] shares this target. The data set can be described thus: In vivo inhibition of DPP4 in Sprague-Dawley rat plasma at 10 mg/kg, po via gavage using Gly-Pro-AMC as substrate measured after 12 hrs relative to control. Type of data set: functional, organism-based. In outline:
as §2

The target is the same in data set [11]. As to the kind of experiment: In vivo inhibition of DPP4 in Sprague-Dawley rat plasma at 10 mg/kg, po via gavage using Gly-Pro-AMC as substrate measured after 24 hrs relative to control. Format: functional, organism-based. In outline: as §2
In data set [12] the test system is Mus musculus. As to the kind of experiment: Hypoglycemic activity in ICR mouse assessed as reduction in glucose secretion at 10 mg/kg, po via gavage administered as single dose pretreated with compound followed by glucose challenge measured after 120 mins relative to control. As to conditions: 2 h. More on the design: scale not given: the % may be the effect or the level left. Type of data set: functional. In outline: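 Male ICR mice (6–7 weeks), overnight fasted, n = 8/group. Single gavage dose in water (vehicle: water). Tail-tip blood glucose by glucometer. Oral glucose 3 g/kg given 60 min after treatment (t = 0), and readings taken up to 120 min.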

Data set [13] concerns Mus musculus. As to the kind of experiment: Hypoglycemic activity in overnight fasted C57BL/6 db/db mouse reduction in blood glucose AUC (0 to 120 mins) at 10 mg/kg, po pretreated with compound for 30 mins followed by oral glucose challenge and measured up to 120 mins by glucometer relative to control. As to conditions: time min <=150. The arrangement: scale not given: the % may be the effect or the level left. Type of data set: functional. In outline: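 Male C57BL/6 db/db mice (6–8 weeks, 22 ± 2 g), overnight fasted, n = 6 per group. Oral dosing in water (vehicle: water), then oral glucose 2 g/kg 30 min later. Tail-bleed glucose by glucometer predose and at 0, 15, 30, 60 and 120 min after the load.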

The test system of data set [14] is Mus musculus. As to the kind of experiment: Antidiabetic activity in C57BL/6 db/db mouse assessed as reduction in blood glucose AUC (0 to 120 mins) at 10 mg/kg, po administered once daily for 4 weeks followed by 12 hrs fasting and subsequent glucose challenge and measured up to 120 mins by glucometer relative to control. Type of data set: functional. The arrangement: scale not given: the % may be the effect or the level left. In outline:
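Male db/db mice (10 weeks old), grouped by nonfasting and 12 h fasting glucose and body weight, n = 8 per group, lean littermates as lean control. Oral dosing in water once daily for 4 weeks. Then 12 h fast, oral glucose 1.5 g/kg, glucometer readings at 0, 15, 30, 60 and 120 min.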

Data set [15] can be described thus: Cytotoxicity against human L02 cells assessed as cell viability at 20 uM measured after 48 hrs by MTT assay relative to control. Type of data set: cell-based. Conditions: read-out: Activity. In outline:
as §1

The target in another data set is Dipeptidyl peptidase 4 (Homo sapiens, UniProt P27487). The data set can be described thus: Inhibition of human recombinant DPP4 using Gly-Pro-AMC as substrate preincubated for 15 mins followed by substrate addition and measured for 20 mins by fluorescence based microplate reader assay.
Data set [16] in a line: Half life in Sprague-Dawley rat at 3 mg/kg, iv measured after 48 hrs by LC-MS/MS analysis. Type of data set: ADME, organism-based. Conditions: in vivo.
Data set [17] in a line: Cmax in Sprague-Dawley rat at 3 mg/kg, iv measured after 48 hrs by LC-MS/MS analysis. Type of data set: ADME, organism-based. The arrangement: route intravenous, dose 3 mg/kg, time 48 hrs. As to conditions: in vivo.
Data set [18] is described as follows: AUC (0 to infinity) in Sprague-Dawley rat at 3 mg/kg, iv measured after 48 hrs by LC-MS/MS analysis. The arrangement: route intravenous, time 48 hrs, dose 3 mg/kg. Format: ADME, organism-based. Conditions: in vivo.
Data set [19] can be described thus: Clearance in Sprague-Dawley rat at 3 mg/kg, iv measured after 48 hrs by LC-MS/MS analysis. Type of data set: ADME, organism-based. As to conditions: in vivo.

The values below come from ChEMBL document CHEMBL4840327, “Identification and structure-activity relationship exploration of uracil-based benzoic acid and ester derivatives as novel dipeptidyl Peptidase-4 inhibitors for the treatment of type 2 diabetes mellitus” (Eur J Med Chem, 2021).

Sequence of Dipeptidyl peptidase 9 (Q86TI2 whole entry): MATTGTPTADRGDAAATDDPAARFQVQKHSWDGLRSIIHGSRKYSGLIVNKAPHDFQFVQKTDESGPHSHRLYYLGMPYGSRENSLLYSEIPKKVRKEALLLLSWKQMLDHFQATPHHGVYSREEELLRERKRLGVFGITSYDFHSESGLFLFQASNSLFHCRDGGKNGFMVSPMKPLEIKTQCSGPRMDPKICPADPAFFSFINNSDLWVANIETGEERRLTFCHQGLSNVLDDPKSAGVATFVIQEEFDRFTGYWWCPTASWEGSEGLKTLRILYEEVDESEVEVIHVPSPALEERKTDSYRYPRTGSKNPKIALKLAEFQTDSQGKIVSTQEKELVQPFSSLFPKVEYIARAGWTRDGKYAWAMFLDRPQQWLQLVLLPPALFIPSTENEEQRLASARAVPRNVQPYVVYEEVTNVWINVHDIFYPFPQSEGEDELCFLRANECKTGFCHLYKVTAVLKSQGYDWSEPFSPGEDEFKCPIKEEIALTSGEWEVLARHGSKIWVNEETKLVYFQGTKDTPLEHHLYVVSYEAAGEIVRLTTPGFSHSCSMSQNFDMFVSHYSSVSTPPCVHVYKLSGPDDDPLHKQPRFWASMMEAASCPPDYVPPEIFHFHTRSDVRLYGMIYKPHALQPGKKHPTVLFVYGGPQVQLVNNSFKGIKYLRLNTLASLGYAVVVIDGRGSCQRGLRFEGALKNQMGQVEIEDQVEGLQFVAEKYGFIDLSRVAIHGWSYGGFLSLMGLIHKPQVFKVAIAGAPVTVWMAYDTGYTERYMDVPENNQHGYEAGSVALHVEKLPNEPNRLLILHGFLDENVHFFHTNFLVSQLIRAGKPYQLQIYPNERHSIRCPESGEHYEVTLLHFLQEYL
Sequence of Dipeptidyl peptidase 4 (Rattus norvegicus) (P14740 whole entry, looked up): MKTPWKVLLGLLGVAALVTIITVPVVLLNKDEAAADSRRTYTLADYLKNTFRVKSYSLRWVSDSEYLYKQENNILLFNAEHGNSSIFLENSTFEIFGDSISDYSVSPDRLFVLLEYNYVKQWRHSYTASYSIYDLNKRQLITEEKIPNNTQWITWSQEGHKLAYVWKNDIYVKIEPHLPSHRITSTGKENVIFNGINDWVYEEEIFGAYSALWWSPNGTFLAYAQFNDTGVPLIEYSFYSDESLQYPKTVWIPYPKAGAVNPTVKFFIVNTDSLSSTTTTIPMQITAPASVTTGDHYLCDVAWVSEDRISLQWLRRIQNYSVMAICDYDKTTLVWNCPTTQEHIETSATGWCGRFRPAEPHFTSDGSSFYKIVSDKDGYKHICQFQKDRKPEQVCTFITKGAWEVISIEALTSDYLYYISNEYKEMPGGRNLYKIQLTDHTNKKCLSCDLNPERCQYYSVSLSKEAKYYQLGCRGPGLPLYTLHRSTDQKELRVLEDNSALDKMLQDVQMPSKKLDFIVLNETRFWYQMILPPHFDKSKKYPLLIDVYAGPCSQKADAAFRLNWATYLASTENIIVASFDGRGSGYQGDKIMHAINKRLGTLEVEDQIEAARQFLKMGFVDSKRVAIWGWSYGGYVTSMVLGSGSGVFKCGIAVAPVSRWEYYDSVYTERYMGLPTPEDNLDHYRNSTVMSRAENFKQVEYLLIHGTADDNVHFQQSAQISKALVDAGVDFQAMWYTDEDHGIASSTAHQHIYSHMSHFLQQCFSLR
Sequence of Dipeptidyl peptidase 8 (Q6V1X1 whole entry): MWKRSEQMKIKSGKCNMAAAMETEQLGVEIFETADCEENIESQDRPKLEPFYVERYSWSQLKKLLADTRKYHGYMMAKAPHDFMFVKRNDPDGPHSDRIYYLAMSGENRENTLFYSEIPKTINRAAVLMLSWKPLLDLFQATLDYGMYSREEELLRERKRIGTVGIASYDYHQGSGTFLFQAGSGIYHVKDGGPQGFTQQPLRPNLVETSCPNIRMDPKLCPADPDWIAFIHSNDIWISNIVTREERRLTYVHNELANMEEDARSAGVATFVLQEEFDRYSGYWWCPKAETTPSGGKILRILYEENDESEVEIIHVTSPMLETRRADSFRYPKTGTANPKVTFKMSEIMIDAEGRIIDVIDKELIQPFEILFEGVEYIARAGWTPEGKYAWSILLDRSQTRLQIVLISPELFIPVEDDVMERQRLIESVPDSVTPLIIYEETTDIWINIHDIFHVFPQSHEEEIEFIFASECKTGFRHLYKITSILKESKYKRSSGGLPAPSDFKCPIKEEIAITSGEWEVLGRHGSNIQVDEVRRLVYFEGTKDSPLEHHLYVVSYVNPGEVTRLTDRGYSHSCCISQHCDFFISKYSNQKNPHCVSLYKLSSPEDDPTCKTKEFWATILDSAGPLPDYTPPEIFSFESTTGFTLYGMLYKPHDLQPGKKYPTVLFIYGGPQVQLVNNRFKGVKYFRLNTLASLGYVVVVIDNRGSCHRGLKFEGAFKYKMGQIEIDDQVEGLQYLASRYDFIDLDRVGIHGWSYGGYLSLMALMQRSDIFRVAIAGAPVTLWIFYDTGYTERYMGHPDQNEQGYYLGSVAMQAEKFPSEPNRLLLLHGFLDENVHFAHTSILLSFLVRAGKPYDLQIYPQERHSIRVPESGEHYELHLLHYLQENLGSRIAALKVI
Sequence of Dipeptidyl peptidase 4 (P27487 whole entry): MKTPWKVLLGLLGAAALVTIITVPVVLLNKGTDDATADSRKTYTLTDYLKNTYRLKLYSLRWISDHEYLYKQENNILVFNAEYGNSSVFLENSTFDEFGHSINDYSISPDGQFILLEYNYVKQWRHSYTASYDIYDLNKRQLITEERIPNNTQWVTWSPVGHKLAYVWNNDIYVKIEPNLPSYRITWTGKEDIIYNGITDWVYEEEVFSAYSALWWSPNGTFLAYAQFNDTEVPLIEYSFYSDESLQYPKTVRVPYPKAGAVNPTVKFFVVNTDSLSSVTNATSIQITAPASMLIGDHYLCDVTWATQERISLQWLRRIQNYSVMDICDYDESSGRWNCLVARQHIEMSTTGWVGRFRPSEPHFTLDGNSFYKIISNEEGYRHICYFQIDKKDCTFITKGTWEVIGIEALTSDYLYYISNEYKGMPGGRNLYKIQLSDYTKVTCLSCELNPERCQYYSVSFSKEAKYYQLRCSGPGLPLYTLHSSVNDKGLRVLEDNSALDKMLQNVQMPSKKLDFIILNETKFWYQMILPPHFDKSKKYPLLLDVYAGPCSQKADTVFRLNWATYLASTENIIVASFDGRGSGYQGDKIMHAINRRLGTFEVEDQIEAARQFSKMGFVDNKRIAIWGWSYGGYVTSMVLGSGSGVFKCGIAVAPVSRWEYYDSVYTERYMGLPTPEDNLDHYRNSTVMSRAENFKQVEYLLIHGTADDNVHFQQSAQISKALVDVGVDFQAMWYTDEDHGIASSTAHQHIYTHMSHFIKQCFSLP

As usually defined, the half-life is the time needed for the level to fall by half in the phase considered. One may read the IC50 as the concentration that gives 50% inhibition. As a reminder, the Tmax is the time at which the peak concentration occurs. Usually Cmax stands for the maximum level reached in the sampled fluid or tissue. A word on the AUC(0-inf): it is the area under the concentration-time curve extrapolated to infinity. By CL/F is commonly meant the apparent clearance, not corrected for the fraction that reaches the circulation. As usually defined, the inhibition is the drop in the measured response relative to a control, in per cent. Regarding `CC#CCn1c(N2CCC[C@@H](N)C2)cc(=O)n(Cc2cc(C(=O)OC)ccc2Cl)c1=O`, the half-life in data set [1] was 146 min. For the same compound, the remaining at 1 h, 0.1 µM in data set [2] was determined as 34.4%. Moreover, the remaining at 2 h, 1 µM in [3] is 64.1%. The IC50 at Dipeptidyl peptidase 9 and at Dipeptidyl peptidase 8 was > 100 µM in each case. For the same compound, the viability at 48 h in data set [4] was > 95%. In data set [5], the Tmax is 22.8 min. Further, in data set [6], the Cmax stood at 3190 ng/mL. In addition, the AUC(0-inf) in [7] was determined as 26800 ng·h/mL. The compound also had a CL/F in data set [8] of 9.17 mL/min/kg. The inhibition in data set [9] was 90%; in data set [10], > 70%.

The compound `Cn1c(=O)cc(N2CCC[C@@H](N)C2)n(Cc2ccccc2C#N)c1=O` [ALOGLIPTIN] displayed an inhibition in [11] of 45%. For the same compound, the Activity in the data set on Mus musculus [12] turned out to be 12.4%; with Mus musculus [13] it was 40.1%; in the data set with Mus musculus [14], 16.7%.

Regarding `COc1cccc2c1C(=O)c1c(O)c3c(c(O)c1C2=O)C[C@@](O)(C(=O)CO)C[C@@H]3O[C@H]1C[C@H](N)[C@H](O)[C@H](C)O1` [DOXORUBICIN], the viability at 48 h, 20 µM in data set [15] turned out to be 25%.

As for `CC#CCn1c(N2CCC[C@@H](N)C2)cc(=O)n(Cc2cccc(C(=O)O)c2Br)c1=O`, the IC50 at Dipeptidyl peptidase 4 is > 1 µM.

Turning to `CC#CCn1c(N2CCC[C@@H](N)C2)cc(=O)n(Cc2cccc(C(=O)OC)c2F)c1=O`, the IC50 on Dipeptidyl peptidase 9 and on Dipeptidyl peptidase 8 was > 100 µM in each case.

As to `CC#CCn1c(N2CCC[C@@H](N)C2)cc(=O)n(Cc2cc(Br)cc(C(=O)O)c2)c1=O`, the IC50 on Dipeptidyl peptidase 9 and on Dipeptidyl peptidase 8 was > 100 µM each time.

In general, AUC refers to the area under the concentration-time curve, a measure of exposure. Regarding `CC#CCn1c(N2CCC[C@@H](N)C2)cc(=O)n(Cc2cc(C(=O)O)ccc2Cl)c1=O`, the half-life in [16] was 54.6 min. The remaining at 1 h, 0.1 µM in data set [2] amounted to 106%. Besides, the remaining at 2 h, 1 µM in data set [3] came to 103%. Moreover, the IC50 at Dipeptidyl peptidase 9 and on Dipeptidyl peptidase 8 was > 100 µM throughout. In [4], the viability at 48 h is > 95%. This compound also had a Cmax in data set [17] of 25700 ng/mL. Moreover, the AUC in [18] is 8272.25 ng·h/mL. Besides, the CL in data set [19] is 64.8 mL/min/kg.

Take `CC#CCn1c(N2CCC[C@@H](N)C2)cc(=O)n(Cc2cccc(C(=O)O)c2F)c1=O`: the IC50 at Dipeptidyl peptidase 4 was > 1 µM.

On to `CC#CCn1c(N2CCC[C@@H](N)C2)cc(=O)n(Cc2cc(Br)cc(C(=O)OC)c2)c1=O`, for which the IC50 on Dipeptidyl peptidase 9 and on Dipeptidyl peptidase 8 was > 100 µM each time.

As to `CC#CCn1c(N2CCC[C@@H](N)C2)cc(=O)n(Cc2cccc(C(=O)OC)c2Br)c1=O`, the IC50 at Dipeptidyl peptidase 9 and on Dipeptidyl peptidase 8 was > 100 µM in each case.
